The values below come from ChEMBL document CHEMBL2311531, “Synthesis and antioxidant activities of 2-oxo-quinoline-3-carbaldehyde Schiff-base derivatives” (Bioorg Med Chem Lett, 2013).

The structures appear in SMILES notation.

Type in all cases: functional
A short description of assay [1]: Antioxidant activity assessed as ABTS radical scavenging activity after 3 mins by spectrophotometry. An outline of the steps:
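ABTS radical cation from 2 mM ABTS stock in PBS pH 7.4 reacted with 70 mM K2S2O8, standing in dark at room temperature 15-16 h; diluted with PBS to A734 0.700 ± 0.030. Sample solutions at several concentrations mixed with radical solution, absorbance read after 3 min at ambient temperature; PBS blank. Triplicate; IC50 as concentration scavenging 50% of radicals.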

A short description of assay [2]: Antioxidant activity assessed as superoxide anion radical scavenging activity after 5 mins by spectrophotometry. In outline:
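Pyrogallol autoxidation at room temperature: sample in DMF at various concentrations added to 0.05 M Tris-HCl with 30 mM 1,2,3-trihydroxybenzene (stock), 5 min reaction, stopped with 8.0 M HCl (stock), A320 read against blank. Scavenging % from absorbance with vs without sample; triplicate; IC50 as concentration scavenging 50% of radicals.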

Assay [3] in a line: Antioxidant activity assessed as DPPH scavenging activity after 30 mins by spectrophotometry. In outline: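 Sample in DMF at several concentrations added to 0.004% (w/v) DPPH in ethanol, incubated at 37 °C, A517 read after 30 min. Scavenging % = (Acontrol − Atest)/Acontrol × 100, control lacking scavenger. Triplicate; IC50 as concentration scavenging 50% of radicals.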
(DPPH is a stable violet radical that fades when it is reduced.)

Assay [4] can be described thus: Antioxidant activity assessed as hydroxyl radical scavenging activity after 1 hr by spectrophotometry. In outline: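 Salicylate method: 20 mM sodium salicylate, 1.5 mM FeSO4, sample at various concentrations and 6 mM H2O2 (stock levels) mixed, held 1 h in 37 °C water bath, A510 read against blank. Scavenging % from absorbance with vs without sample; triplicate; IC50 as concentration scavenging 50% of radicals.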

By IC50 is commonly meant the concentration at which inhibition is half-maximal.

Regarding `Cc1ccc2[nH]c(=O)c(/C=N/c3ccc(S(N)(=O)=O)cc3)cc2c1`, the half-inhibitory concentration (IC50) is 1200 µM in assay [1], 258 µM in assay [2] (read-out: IC50), “Not Active” in assay [3] and “Not Active” in assay [4].
Regarding `O=C1O[C@H]([C@@H](O)CO)C(O)=C1O` [ASCORBIC ACID], the IC50 worked out at 12.8 µM in assay [1], 15.6 µM in assay [2] (read-out: IC50), 43.8 µM in assay [3] (read-out: IC50) and 73.8 µM in assay [4] (read-out: IC50).
For the molecule `O=c1[nH]c2ccccc2cc1/C=N/CCO`, the concentration for half-maximal inhibition (IC50) was 1210 µM in assay [1], 467 µM in assay [2] (read-out: IC50), “Not Active” in assay [3] and 3310 µM in assay [4] (read-out: IC50).
In the case of `O=c1[nH]c2ccccc2cc1/C=N/Nc1ccccc1`, the half-maximal inhibitory concentration (IC50) in assay [1] stood at 11.8 µM; in assay [2] (read-out: IC50) it was 306 µM; in assay [3] (read-out: IC50), 76.5 µM; in assay [4] (read-out: IC50), 1000 µM.
For `Cc1ccc2[nH]c(=O)c(/C=N/N)cc2c1`, the IC50 in assay [1] worked out at 11.3 µM; in assay [2] (read-out: IC50) it was 153 µM; in assay [3] (read-out: IC50), 641 µM; in assay [4] (read-out: IC50), 790 µM.
Regarding `O=c1[nH]c2ccccc2cc1/C=N/c1ccc(O)cc1`, the IC50 was 7.15 µM in assay [1], 306 µM in assay [2] (read-out: IC50), 92.1 µM in assay [3] (read-out: IC50) and “Not Active” in assay [4].
Regarding `Cc1ccc2[nH]c(=O)c(/C=N/c3ccc(C(=O)O)cc3)cc2c1`, the half-inhibitory concentration (IC50) is 222 µM in assay [1], 409 µM in assay [2] (read-out: IC50), “Not Active” in assay [3] and “Not Active” in assay [4].
In the case of `O=c1[nH]c2ccccc2cc1/C=N/c1ccccc1O`, the IC50 in assay [1] is 11.7 µM; in assay [2] (read-out: IC50) it was 237 µM; in assay [3] (read-out: IC50), 22.8 µM; in assay [4] (read-out: IC50), 1660 µM.
As for `NS(=O)(=O)CC(=O)N/N=C/c1cc2ccccc2[nH]c1=O`, the half-maximal inhibitory concentration (IC50) was determined as 8.91 µM in assay [1], 256 µM in assay [2] (read-out: IC50), 1290 µM in assay [3] (read-out: IC50) and 8730 µM in assay [4] (read-out: IC50).
On to `Cc1ccc2[nH]c(=O)c(/C=N/NC(=O)Cc3ccncc3)cc2c1`, for which the IC50 in assay [1] stood at 882 µM; in assay [2] (read-out: IC50), 209 µM; in assay [3] (read-out: IC50), 3580 µM; in assay [4] (read-out: IC50), 4690 µM.
With `Cc1ccc2[nH]c(=O)c(/C=N/Nc3ccc([N+](=O)[O-])cc3[N+](=O)[O-])cc2c1`, the IC50 is 144 µM in assay [1], “Not Active” in assay [2], “Not Active” in assay [3] and 749 µM in assay [4] (read-out: IC50).
Take `Cc1cc(C(C)(C)C)c(O)c(C(C)(C)C)c1` [BUTYLATED HYDROXYTOLUENE]: the concentration for half-maximal inhibition (IC50) stood at 37 µM in assay [1], 254 µM in assay [2] (read-out: IC50), 65.8 µM in assay [3] (read-out: IC50) and 24700 µM in assay [4] (read-out: IC50).
As for `Cc1ccc2[nH]c(=O)c(/C=N/CCO)cc2c1`, the IC50 is 1190 µM in assay [1], 1480 µM in assay [2] (read-out: IC50), 498 µM in assay [3] (read-out: IC50) and 4180 µM in assay [4] (read-out: IC50).
For the molecule `O=C(O)c1ccc(/N=C/c2cc3ccccc3[nH]c2=O)cc1`, the concentration for half-maximal inhibition (IC50) is 438 µM in assay [1], 381 µM in assay [2] (read-out: IC50), 1660 µM in assay [3] (read-out: IC50) and “Not Active” in assay [4].
`Cc1ccc2[nH]c(=O)c(/C=N/c3ccccc3O)cc2c1`: the half-inhibitory concentration (IC50) in assay [1] is 8.24 µM; in assay [2] (read-out: IC50) it was 286 µM; in assay [3] (read-out: IC50), 26.2 µM; in assay [4] (read-out: IC50) it was 1350 µM.
Consider `Cc1ccc2[nH]c(=O)c(/C=N/NC(=O)CS(N)(=O)=O)cc2c1`, for which the IC50 is 9.17 µM in assay [1], 147 µM in assay [2] (read-out: IC50), 3350 µM in assay [3] (read-out: IC50) and 5830 µM in assay [4] (read-out: IC50).
As for `O=c1[nH]c2ccccc2cc1/C=N/O`, the IC50 came to 31.8 µM in assay [1], 463 µM in assay [2] (read-out: IC50), 118 µM in assay [3] (read-out: IC50) and 2010 µM in assay [4] (read-out: IC50).
The matching figures for `Cc1ccc2[nH]c(=O)c(/C=N/Nc3ccccc3)cc2c1`: 8.47 µM, 309 µM, 62.4 µM and 1470 µM.
As to `CCCC/N=C/c1cc2cc(C)ccc2[nH]c1=O`, the half-inhibitory concentration (IC50) in assay [1] worked out at 43.3 µM; in assay [2] (read-out: IC50) it was 379 µM; in assay [3] (read-out: IC50), 63.2 µM; in assay [4] (read-out: IC50), 3560 µM.
Turning to `O=c1[nH]c2ccccc2cc1/C=N/Cc1ccccc1`, the IC50 in assay [1] is 368 µM; in assay [2] (read-out: IC50) it was 329 µM; in assay [3], “Not Active”; in assay [4] (read-out: IC50), 3140 µM.
With `NS(=O)(=O)c1ccc(/N=C/c2cc3ccccc3[nH]c2=O)cc1`, the IC50 in assay [1] amounted to 1610 µM; in assay [2] (read-out: IC50) it was 169 µM; in assay [3] (read-out: IC50) it was 266 µM; in assay [4] (read-out: IC50), 266 µM.
In the case of `O=c1[nH]c2ccccc2cc1/C=N/Nc1ccc([N+](=O)[O-])cc1`, the half-inhibitory concentration (IC50) in assay [1] was 11.4 µM; in assay [2], “Not Active”; in assay [3] (read-out: IC50), 170 µM; in assay [4] (read-out: IC50), 245 µM.
As to `O=c1[nH]c2ccccc2cc1/C=N/Nc1ccc([N+](=O)[O-])cc1[N+](=O)[O-]`, the IC50 in assay [1] was 142 µM; in assay [2], “Not Active”; in assay [3] (read-out: IC50), 190 µM; in assay [4] (read-out: IC50), 375 µM.
On to `Cc1ccc2[nH]c(=O)c(/C=N/c3ccc(O)cc3)cc2c1`, for which the half-maximal inhibitory concentration (IC50) in assay [1] is 5.24 µM; in assay [2] (read-out: IC50) it was 235 µM; in assay [3] (read-out: IC50) it was 88.5 µM; in assay [4] it was “Not Active”.
With `Cc1ccc2[nH]c(=O)c(/C=N/O)cc2c1`, the concentration for half-maximal inhibition (IC50) was 38.9 µM in assay [1], 389 µM in assay [2] (read-out: IC50), 160 µM in assay [3] (read-out: IC50) and 1980 µM in assay [4] (read-out: IC50).
On to `Cc1ccc2[nH]c(=O)c(/C=N/Nc3ccc([N+](=O)[O-])cc3)cc2c1`, for which the IC50 was 8.25 µM in assay [1], “Not Active” in assay [2], 109 µM in assay [3] (read-out: IC50) and 350 µM in assay [4] (read-out: IC50).
`CCCC/N=C/c1cc2ccccc2[nH]c1=O`: the IC50 in assay [1] stood at 1810 µM; in assay [2] (read-out: IC50) it was 246 µM; in assay [3] (read-out: IC50) it was 439 µM; in assay [4] (read-out: IC50), 7680 µM.
In the case of `N/N=C/c1cc2ccccc2[nH]c1=O`, the IC50 in assay [1] turned out to be 20.6 µM; in assay [2] (read-out: IC50) it was 184 µM; in assay [3] (read-out: IC50), 729 µM; in assay [4] (read-out: IC50) it was 365 µM.
In the case of `Cc1ccc2[nH]c(=O)c(/C=N/Cc3ccccc3)cc2c1`, the IC50 in assay [1] is 607 µM; in assay [2] (read-out: IC50), 310 µM; in assay [3], “Not Active”; in assay [4] (read-out: IC50), 6920 µM.
For the molecule `O=C(Cc1ccncc1)N/N=C/c1cc2ccccc2[nH]c1=O`, the IC50 came to 485 µM in assay [1], 197 µM in assay [2] (read-out: IC50), 2850 µM in assay [3] (read-out: IC50) and 5090 µM in assay [4] (read-out: IC50).
